Hits are enriched below; roughly 2% of the tested compounds scored in any of these assays.
TROY signal inh = inhibitors of TROY-dependent NF-kB signaling; inhibition, % at 10 µM; 0.98% of 360,000 active; Q293 LMP1-TROYcd NF-kB luciferase reporter, 4 h;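 active = compounds whose plate-normalised and pattern-corrected inhibition of the luciferase reporter signal at the single screening dose is 50% or more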
NR2E3 ag-1 = agonists of human nuclear receptor NR2E3; GST-NR2E3/biotin-RetCOR TR-FRET, 1536-well; inhibition of corepressor binding, % at 4.78 µM; 0.12% of 320,000 active;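 active = percent inhibition above the cutoff of mean plus 3 SD of all tested compounds, set per screening campaign, cut at about 20% in these data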;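 note: 0% = DMSO wells and 100% = biotin wells as full block of FRET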
Target sequence (Q9Y5X4 whole entry, looked up): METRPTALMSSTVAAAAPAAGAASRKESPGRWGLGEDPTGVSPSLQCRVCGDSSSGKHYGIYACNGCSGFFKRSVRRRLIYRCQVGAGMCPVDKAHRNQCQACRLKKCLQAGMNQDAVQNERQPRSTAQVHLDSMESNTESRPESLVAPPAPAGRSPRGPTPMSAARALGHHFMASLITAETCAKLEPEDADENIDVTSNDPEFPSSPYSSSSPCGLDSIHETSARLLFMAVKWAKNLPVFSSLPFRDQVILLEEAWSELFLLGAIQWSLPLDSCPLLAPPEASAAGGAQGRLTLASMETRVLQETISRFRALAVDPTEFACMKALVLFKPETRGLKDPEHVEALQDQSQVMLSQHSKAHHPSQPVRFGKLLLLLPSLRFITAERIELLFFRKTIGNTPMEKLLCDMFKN
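Material: NR2E3–RetCOR corepressor complex | Quantity: 1.35 nM GST-tagged NR2E3 final | Schedule: 5 h at 4 °C | Replication: Singlicate compound wells | Reagent: RetCOR corepressor, biotinylated, 7 nM | Controls: Biotin wells as high control, 0.6% DMSO wells as low control | Signal: TR-FRET, Eu(K)-anti-GST donor, streptavidin-D2 acceptor, ex 340, em 617/671 nm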
HIF activator = HIF pathway transcriptional activation. U2OS HRE-luciferase reporter, luminescence; normalized: DMSO 0%, desferrioxamine 100%. activation, % at 7.5 µM (by protocol). 0.32% of 300,000 active. AID 1910;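 active = mean activation of at least 10% of the iron chelator positive control signal, with at least half of replicates also reaching 10%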
EBV LMP1 NFkB = Epstein-Barr LMP1 NF-kappaB reporter inhibition; LMP1-induced NF-kappaB luciferase reporter cells, luminescence; inhibition, % at 12.5 µM; AID 504558; 0.69% of 350,000 active; in the data active = inhibition above about 41%;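 note: 0% = neutral control wells and 100% = reference inhibitor control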
NR2E3 ag-2 = human photoreceptor-specific nuclear receptor agonism; Q9Y5X4; CHO-S Gal4-NCOR/VP16-NR2E3 two-hybrid, luciferase; 0.35% of 360,000 active; inhibition of corepressor binding, % at 3.98 µM;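 active = inhibition above the mean of all tested compounds plus 3 SD, cut at about 70% in these data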;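 note: 0% = DMSO with NR2E3 transfected cells and 100% = cells lacking NR2E3 construct; higher means lower luciferase signal from less NR2E3 corepressor binding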
* hit, by the source's call; nt = not tested or not shown.

SMILES	TROY signal inh	NR2E3 ag-1	HIF activator	EBV LMP1 NFkB	NR2E3 ag-2
CCCCn1c(=O)[nH]c(=O)c2c1nc(Cn1ncc(Cl)c(Cl)c1=O)n2CCC	71*	5	-5	-46	17
CC(C)(C)c1ccc(C(=O)NCCOc2ccccc2F)cc1	75*	2	-3	6	43
CC(C(=O)NC(C)(C)C)N(C(=O)CS(=O)CC(=O)Nc1ccc(F)cc1)C1CCCC1 (configuration not stated)	6	1	0	-2	10
N/C(=N\OC(=O)c1ccccc1)c1ccccn1	75*	4	-1	45*	-132
CC(C)Cc1cc(C(=O)N2CCN(C(c3ccccc3)c3ccccc3)CC2)no1	6	-1	0	-4	15
Cc1csc(NC(=O)CSc2nnc(-c3ccco3)n2C)n1	81*	-1	0	-3	14
Cc1cc(C(=O)N2CCC2(C)C(=O)O)nn1C(C)(C)C (configuration not stated)	-19	nt	nt	nt	0
O=[N+]([O-])c1ccc2nc(/C=C/c3ccc(Cl)cc3)[nH]c2c1	71*	-2	1	-20	-70
CCC(CO)Nc1ccn2nc(-c3cccs3)cc2n1 (configuration not stated)	-31	nt	nt	nt	-126
Brc1cc2c(cc1/C=N/Nc1nc3ccccc3s1)OCO2	79*	3	1	-118	-71
NC(Cc1ccc(C(F)(F)F)cc1)c1csc(Nc2ccc(S(N)(=O)=O)cc2)n1 (configuration not stated)	7	nt	nt	nt	-25
Cc1cc(O)c2c(c1O)C(=O)[C@]13C(=C2O)C(=O)[C@@H]2[C@@H](O)[C@H]1[C@@H]1[C@H](O)[C@H]3C(=O)C3=C(O)c4c(O)cc(C)c(O)c4C(=O)[C@]312	28	nt	nt	16	101*
Cc1cc(C(F)(F)F)c(C#N)c(SCC(=O)Nc2nc3ccccc3s2)n1	85*	-1	0	-23	31
CC(NC(=O)c1ccco1)C(=O)N1CCN(c2cccc(C(F)(F)F)c2)CC1 (configuration not stated)	4	5	nt	-3	11
COC(=O)c1ccc(C(=O)OC)c(NC(=O)CN(c2ccc3c(c2)OCO3)S(C)(=O)=O)c1	57*	2	0	2	1
CC(C)CNC(=O)c1ccccc1N(Cc1ccccc1)S(C)(=O)=O	6	5	1	-12	-4
COc1ccc(OC)c(NC(=O)CSc2nnc3ccc(-c4ccccn4)nn23)c1	-3	-4	0	-10	2
O=c1c2ccccc2nc2c3ccccc3c(NCCN3CCOCC3)nn12	nt	-5	26*	nt	nt
CCOc1ccc(/C=C2\SC(=S)N(CCC(=O)O)C2=O)cc1	58*	-5	-2	47*	10
CN(C)c1ccc(C=C(C#N)C(=O)c2ccccc2)cc1Br	-3	nt	nt	nt	19
CCOC(=O)N1CCN(C(=O)c2ccc(Cn3c(=S)[nH]c4cc(OCC)c(OCC)cc4c3=O)cc2)CC1	58*	-1	18*	24	-5
COc1cccc(C2C(C(=O)c3ccc(C)o3)=C(O)C(=O)N2c2cc(C)on2)c1 (configuration not stated)	-1	12	0	-4	-42
O=[N+]([O-])c1cccc(-c2csc(N/N=C/c3cccc(O)c3)n2)c1	51*	0	1	6	-26
COc1cc(OC)c(C#N)c(S(=O)(=O)Cc2ccccc2)c1	-5	4	0	-4	-15
COCCn1c(C)cc(C(=O)COC(=O)CNC(=O)c2ccccc2)c1C	54*	5	0	13	12
SMILES	TROY signal inh	NR2E3 ag-1	HIF activator	EBV LMP1 NFkB	NR2E3 ag-2
O=S(=O)(Nc1c(S(=O)(=O)c2ccccc2)c2nc3ccccc3nc2n1C1CCCCC1)c1ccccc1	64*	2	0	0	-7
COc1cccc(C(=O)OCC(=O)NCCNC(=O)COC(=O)c2cccc(OC)c2OC)c1OC	-19	-1	-1	0	-7
CC(C)(NO)/C(=N\O)c1ccc(Cl)cc1	-1	0	0	11	3
COc1ccc(Cl)cc1-c1cc(C(=O)Nc2ccc(C)c(NS(C)(=O)=O)c2)[nH]n1	53*	nt	nt	nt	-46
CCOC(=O)N1CCN(C(=O)c2ccc(Cn3c(=S)[nH]c4cc5c(cc4c3=O)OCO5)cc2)CC1	50	2	0	-2	4
CCCC(=O)NC(Nc1c(C)n(C)n(-c2ccccc2)c1=O)C(Cl)(Cl)Cl (configuration not stated)	6	-2	0	-8	-12
Cc1ccc(C2Nc3ccccc3NC3=C2C(=O)CC(C)(C)C3)c(O)c1 (configuration not stated)	13	-2	0	-2	-39
CCOc1cc2[nH]c(=S)n(CCC(=O)NC3CCCCC3)c(=O)c2cc1OCC	7	nt	nt	-1	11
COc1ccc(N/C=C2\C(=O)CCc3c2oc2cc(Cl)c(O)c(Cl)c32)cc1	55*	7	-25	-5	-11
CCN(CCCNc1cc2c(c(N)c1S(=O)(=O)O)C(=O)c1ccccc1C2=O)c1ccccc1	-7	nt	nt	-2	-32
COC(=O)c1ccc(-c2nc3cc(Cl)c(N)cc3s2)cc1	71*	3	-1	9	-103
Cc1sc2nc(CSCC(=O)NC3(C#N)CCCCC3)[nH]c(=O)c2c1C	-3	-1	nt	2	-23
C#CC(=O)N(c1ccc(OC)cc1OC)C(C(=O)NC1CCCC1)c1cccs1 (configuration not stated)	5	1	-3	21	-4
C[C@H]1CN([C@@H](C)CO)S(=O)(=O)c2ccc(Br)cc2O[C@@H]1CN(C)Cc1cccc(F)c1	9	nt	nt	-15	-11
Cc1cccc(CN2C(=O)/C(=C\c3ccc(C(=O)NCCN4CCOCC4)cc3)Sc3ccccc32)c1	62*	1	0	6	35
Clc1ccc(CSc2ccc(-c3ccccn3)nn2)cc1	-28	1	24*	-7	-29
COc1ccccc1N=Nc1ccc(O)c2ncccc12	65*	1	11*	32	-52
Cc1ccc(NC(=S)NNc2ncc(C(F)(F)F)cc2Cl)cc1	-29	0	-2	4	13
CN(Cc1ccccc1)C(=O)NC1CCCCC1	-10	-4	0	3	1
CC(C)[C@@H](CO)NS(=O)(=O)c1ccc(Br)cc1F	-13	nt	nt	-3	-9
CC1C(=O)N2CCCc3cc(S(=O)(=O)N4CCCCC4)cc1c32 (configuration not stated)	14	3	-62	-1	-18
O=C(NNC(=O)c1cc(-c2ccncc2)nc2ccccc12)Nc1ccc(F)cc1	15	0	0	-4	-44
Cc1cc(N)n2ncc(-c3ccccc3)c2n1	-45	-2	4	-39	-109
COc1ccc(Cl)cc1C(=O)N(Cc1nc(-c2cccc(C)c2)no1)C(C)C	-20	-1	0	3	-23
CC(=O)OC1c2ccccc2C(=O)N1c1ccccc1C (configuration not stated)	-9	4	0	-8	-13

Compound activity (PubChem)
